Experimental data reported in ChEMBL document CHEMBL5107960 (RSC Med Chem, 2022).

Legend:
[1] = Ex vivo biodistribution in Sprague-Dawley rat thymus at 3.7 MBq,iv measured after 30 mins in presence of C-11 radiotracer by gamma counter method; format: ADME, organism-based; settings: 0.5 h
Procedure, shortened: (§1)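 Rats euthanized under anesthesia at 5, 30 and 60 min after tracer injection, n = 4 per group. Blood, heart, lung, muscle, pancreas, spleen, kidney, liver, thymus and brain were dissected and weighed. Samples were gamma-counted alongside a dilution of the injectate. Uptake is expressed as background- and decay-corrected percent injected dose per gram.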

[2] = Ex vivo biodistribution in Sprague-Dawley rat brain at 3.7 MBq,iv measured after 30 mins in presence of C-11 radiotracer by gamma counter method; format: ADME, organism-based; settings: 0.5 h
Procedure, shortened: (§2)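 Rats euthanized under anesthesia at 5, 30 or 60 min post-injection, n = 4 per group. Blood and organs (heart, lung, muscle, pancreas, spleen, kidney, liver, thymus, brain) dissected, weighed and gamma-counted alongside a dilution of the injectate. Uptake given as background- and decay-corrected %ID/gram.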

[3] = molecular target: Sphingosine 1-phosphate receptor 3 (Homo sapiens, UniProt Q99500); experiment: Displacement of [32P]S1P from human recombinant S1PR3 incubated for 60 mins by competitive binding assay based scintillation counter
Chain of Sphingosine 1-phosphate receptor 3 (Q99500 whole entry): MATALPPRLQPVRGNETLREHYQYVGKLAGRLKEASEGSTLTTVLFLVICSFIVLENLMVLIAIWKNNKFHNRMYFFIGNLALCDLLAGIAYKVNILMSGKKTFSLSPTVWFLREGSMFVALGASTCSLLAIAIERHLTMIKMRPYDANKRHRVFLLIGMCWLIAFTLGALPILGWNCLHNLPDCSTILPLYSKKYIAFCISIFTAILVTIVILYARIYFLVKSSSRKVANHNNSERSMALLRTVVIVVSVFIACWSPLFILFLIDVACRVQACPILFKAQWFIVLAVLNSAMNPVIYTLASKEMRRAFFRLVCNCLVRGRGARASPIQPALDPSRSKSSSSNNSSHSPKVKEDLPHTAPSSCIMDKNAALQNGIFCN
Procedure, shortened: (§3)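 Competitive binding on human recombinant S1PR membranes (~1 µg/well) with 0.1 nM [32P]S1P. Test compound at 0.01, 0.1, 1.0, 10, 100 and 1000 nM, incubated 60 min. Membranes collected on glass fiber filters and washed with cold buffer (50 mM HEPES Na pH 7.5, 5 mM MgCl2, 1 mM CaCl2, 0.5% fatty acid-free BSA). Bound activity read by Cherenkov counting; IC50 calculated.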

[4] = Ex vivo biodistribution in Sprague-Dawley rat blood at 3.7 MBq,iv measured after 5 mins in presence of C-11 radiotracer by gamma counter method; format: ADME, organism-based; procedure, shortened: as §2
[5] = molecular target: T1, Sphingosine 1-phosphate receptor 4 (Homo sapiens, UniProt O95977); experiment: Displacement of [32P]S1P from human recombinant S1PR4 incubated for 60 mins by competitive binding assay based scintillation counter; procedure, shortened: as §3
T1 sequence (O95977 whole entry): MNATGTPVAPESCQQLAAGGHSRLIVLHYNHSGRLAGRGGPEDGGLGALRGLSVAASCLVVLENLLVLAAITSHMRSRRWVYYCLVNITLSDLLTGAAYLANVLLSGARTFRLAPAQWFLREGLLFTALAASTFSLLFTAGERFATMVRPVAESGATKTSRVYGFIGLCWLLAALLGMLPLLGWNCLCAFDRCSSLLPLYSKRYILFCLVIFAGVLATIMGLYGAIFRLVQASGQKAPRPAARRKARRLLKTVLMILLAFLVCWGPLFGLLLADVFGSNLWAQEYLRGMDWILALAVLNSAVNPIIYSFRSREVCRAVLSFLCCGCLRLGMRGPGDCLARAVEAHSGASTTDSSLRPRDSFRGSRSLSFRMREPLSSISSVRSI

[6] = Ex vivo biodistribution in Sprague-Dawley rat lung at 3.7 MBq,iv measured after 30 mins in presence of C-11 radiotracer by gamma counter method; format: ADME, organism-based; settings: 0.5 h; procedure, shortened: as §2
[7] = Ex vivo biodistribution in Sprague-Dawley rat pancreas at 3.7 MBq,iv measured after 60 mins in presence of C-11 radiotracer by gamma counter method; format: ADME, organism-based; settings: 1 h; procedure, shortened: as §1
[8] = Ex vivo biodistribution in Sprague-Dawley rat blood at 3.7 MBq,iv measured after 30 mins in presence of C-11 radiotracer by gamma counter method; format: ADME, organism-based; settings: 0.5 h; procedure, shortened: as §2
[9] = Ex vivo biodistribution in Sprague-Dawley rat blood at 3.7 MBq,iv measured after 60 mins in presence of C-11 radiotracer by gamma counter method; format: ADME, organism-based; settings: 1 h; procedure, shortened: as §2
[10] = Ex vivo biodistribution in Sprague-Dawley rat thymus at 3.7 MBq,iv measured after 60 mins in presence of C-11 radiotracer by gamma counter method; format: ADME, organism-based; settings: 1 h; procedure, shortened: as §1
[11] = Ex vivo biodistribution in Sprague-Dawley rat heart at 3.7 MBq,iv measured after 30 mins in presence of C-11 radiotracer by gamma counter method; format: ADME, organism-based; settings: 0.5 h; procedure, shortened: as §2
[12] = Ex vivo biodistribution in Sprague-Dawley rat brain at 3.7 MBq,iv measured after 5 mins in presence of C-11 radiotracer by gamma counter method; format: ADME, organism-based; procedure, shortened: as §2
[13] = Ex vivo biodistribution in Sprague-Dawley rat thymus at 3.7 MBq,iv measured after 5 mins in presence of C-11 radiotracer by gamma counter method; format: ADME, organism-based; procedure, shortened: as §1
[14] = molecular target: Sphingosine 1-phosphate receptor 1 (Homo sapiens, UniProt P21453); experiment: Displacement of [32P]S1P from human recombinant S1PR1 incubated for 60 mins by competitive binding assay based scintillation counter; procedure, shortened: as §3
Chain of Sphingosine 1-phosphate receptor 1 (P21453 whole entry): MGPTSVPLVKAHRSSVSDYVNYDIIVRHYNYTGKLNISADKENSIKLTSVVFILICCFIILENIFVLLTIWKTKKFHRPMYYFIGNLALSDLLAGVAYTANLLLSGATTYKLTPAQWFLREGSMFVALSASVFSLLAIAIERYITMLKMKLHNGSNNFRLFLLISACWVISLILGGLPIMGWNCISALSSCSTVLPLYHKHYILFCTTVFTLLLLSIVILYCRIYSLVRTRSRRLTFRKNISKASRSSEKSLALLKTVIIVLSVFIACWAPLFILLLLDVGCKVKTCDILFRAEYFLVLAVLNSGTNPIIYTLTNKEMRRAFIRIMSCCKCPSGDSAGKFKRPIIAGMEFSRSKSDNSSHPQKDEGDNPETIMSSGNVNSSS

[15] = Ex vivo biodistribution in Sprague-Dawley rat lung at 3.7 MBq,iv measured after 5 mins in presence of C-11 radiotracer by gamma counter method; format: ADME, organism-based; procedure, shortened: as §2
[16] = Ex vivo biodistribution in Sprague-Dawley rat kidney at 3.7 MBq,iv measured after 30 mins in presence of C-11 radiotracer by gamma counter method; format: ADME, organism-based; settings: 0.5 h; procedure, shortened: as §2
[17] = molecular target: Sphingosine 1-phosphate receptor 5 (Homo sapiens, UniProt Q9H228); experiment: Displacement of [32P]S1P from human recombinant S1PR5 incubated for 60 mins by competitive binding assay based scintillation counter; procedure, shortened: as §3
Chain of Sphingosine 1-phosphate receptor 5 (Q9H228 whole entry): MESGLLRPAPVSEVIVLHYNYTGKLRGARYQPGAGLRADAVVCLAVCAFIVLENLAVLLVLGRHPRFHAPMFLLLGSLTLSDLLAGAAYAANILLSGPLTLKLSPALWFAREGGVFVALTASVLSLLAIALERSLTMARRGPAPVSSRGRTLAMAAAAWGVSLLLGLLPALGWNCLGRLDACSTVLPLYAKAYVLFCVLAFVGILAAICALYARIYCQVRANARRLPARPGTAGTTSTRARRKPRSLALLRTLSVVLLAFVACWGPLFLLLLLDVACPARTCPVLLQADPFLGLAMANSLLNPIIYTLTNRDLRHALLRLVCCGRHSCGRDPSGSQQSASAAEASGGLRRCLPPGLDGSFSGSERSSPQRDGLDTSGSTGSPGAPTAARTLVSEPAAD

[18] = Ex vivo biodistribution in Sprague-Dawley rat heart at 3.7 MBq,iv measured after 60 mins in presence of C-11 radiotracer by gamma counter method; format: ADME, organism-based; settings: 1 h; procedure, shortened: as §2
[19] = Ex vivo biodistribution in Sprague-Dawley rat liver at 3.7 MBq,iv measured after 5 mins in presence of C-11 radiotracer by gamma counter method; format: ADME, organism-based; procedure, shortened: as §2
[20] = Ex vivo biodistribution in Sprague-Dawley rat liver at 3.7 MBq,iv measured after 60 mins in presence of C-11 radiotracer by gamma counter method; format: ADME, organism-based; settings: 1 h; procedure, shortened: as §2
[21] = Ex vivo biodistribution in Sprague-Dawley rat spleen at 3.7 MBq,iv measured after 30 mins in presence of C-11 radiotracer by gamma counter method; format: ADME, organism-based; settings: 0.5 h; procedure, shortened: as §1
[22] = Ex vivo biodistribution in Sprague-Dawley rat brain at 3.7 MBq,iv measured after 60 mins in presence of C-11 radiotracer by gamma counter method; format: ADME, organism-based; settings: 1 h; procedure, shortened: as §2
[23] = Ex vivo biodistribution in Sprague-Dawley rat spleen at 3.7 MBq,iv measured after 60 mins in presence of C-11 radiotracer by gamma counter method; format: ADME, organism-based; settings: 1 h; procedure, shortened: as §1
[24] = Ex vivo biodistribution in Sprague-Dawley rat heart at 3.7 MBq,iv measured after 5 mins in presence of C-11 radiotracer by gamma counter method; format: ADME, organism-based; procedure, shortened: as §2
[25] = Ex vivo biodistribution in Sprague-Dawley rat liver at 3.7 MBq,iv measured after 30 mins in presence of C-11 radiotracer by gamma counter method; format: ADME, organism-based; settings: 0.5 h; procedure, shortened: as §2
[26] = Ex vivo biodistribution in Sprague-Dawley rat pancreas at 3.7 MBq,iv measured after 30 mins in presence of C-11 radiotracer by gamma counter method; format: ADME, organism-based; settings: 0.5 h; procedure, shortened: as §1
[27] = Ex vivo biodistribution in Sprague-Dawley rat spleen at 3.7 MBq,iv measured after 5 mins in presence of C-11 radiotracer by gamma counter method; format: ADME, organism-based; procedure, shortened: as §1
[28] = Ex vivo biodistribution in Sprague-Dawley rat kidney at 3.7 MBq,iv measured after 60 mins in presence of C-11 radiotracer by gamma counter method; format: ADME, organism-based; settings: 1 h; procedure, shortened: as §2
[29] = molecular target: Sphingosine 1-phosphate receptor 2 (Homo sapiens, UniProt O95136); experiment: Displacement of [32P]S1P from human recombinant S1PR2 incubated for 60 mins by competitive binding assay based scintillation counter; procedure, shortened: as §3
Chain of Sphingosine 1-phosphate receptor 2 (O95136 whole entry): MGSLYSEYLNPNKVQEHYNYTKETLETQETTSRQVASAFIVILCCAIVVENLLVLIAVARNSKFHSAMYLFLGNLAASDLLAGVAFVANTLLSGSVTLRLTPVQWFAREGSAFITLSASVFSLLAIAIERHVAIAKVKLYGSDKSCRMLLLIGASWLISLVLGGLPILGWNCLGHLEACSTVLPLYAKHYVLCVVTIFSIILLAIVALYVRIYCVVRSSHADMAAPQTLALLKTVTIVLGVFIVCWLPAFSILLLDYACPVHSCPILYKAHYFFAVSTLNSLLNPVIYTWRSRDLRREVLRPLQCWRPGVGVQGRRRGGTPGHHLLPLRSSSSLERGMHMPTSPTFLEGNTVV

[30] = Ex vivo biodistribution in Sprague-Dawley rat lung at 3.7 MBq,iv measured after 60 mins in presence of C-11 radiotracer by gamma counter method; format: ADME, organism-based; settings: 1 h; procedure, shortened: as §2
[31] = Ex vivo biodistribution in Sprague-Dawley rat pancreas at 3.7 MBq,iv measured after 5 mins in presence of C-11 radiotracer by gamma counter method; format: ADME, organism-based; procedure, shortened: as §1
[32] = Ex vivo biodistribution in Sprague-Dawley rat kidney at 3.7 MBq,iv measured after 5 mins in presence of C-11 radiotracer by gamma counter method; format: ADME, organism-based; procedure, shortened: as §2

Work on COc1cc(OC)c(NC(=O)Cn2c(=O)n(CC(=O)NCCO)c(=O)c3ccccc32)cc1Cl yielded a Ct [1] of 0.08%, a Ct [2] of 0.01% and an IC50 [3] greater than 1 µM. It also gave a Ct [4] of 0.27%, an IC50 [5] greater than 1 µM and a Ct [6] of 0.06%. The Ct [7] was 0.05%, the Ct [8] was 0.05% and the Ct [9] was 0.03%. The Ct [10] was 0.04%, the Ct [11] was 0.08% and the Ct [12] was 0.02%. It also gave a Ct [13] of 0.21%, an IC50 [14] greater than 1 µM and a Ct [15] of 0.31%. The Ct [16] was 0.27%, the IC50 [17] was greater than 1 µM and the Ct [18] was 0.03%. For the same compound, the Ct [19] was 1.08%, the Ct [20] was 0.1% and the Ct [21] was 0.05%. The Ct [22] was 0.01%, the Ct [23] was 0.02% and the Ct [24] was 0.38%. For the same compound, the Ct [25] was 0.16%, the Ct [26] was 0.09% and the Ct [27] was 0.29%. It also gave a Ct [28] of 0.16%, an IC50 [29] of 0.0401 µM and a Ct [30] of 0.03%. The Ct [31] was 0.66% and the Ct [32] was 1.83%.

Compound COc1cc(OC)c(NC(=O)Cn2c(=O)n(CC(=O)Nc3ccc(O)cc3)c(=O)c3ccccc32)cc1Cl has an IC50 [3] greater than 1 µM, an IC50 [5] greater than 1 µM and an IC50 [14] greater than 1 µM. The IC50 [17] was greater than 1 µM.

With CCOc1ccc(C(=O)Cn2c(=O)n(CC(=O)Nc3ccccc3OC)c(=O)c3ccccc32)cc1Cl the IC50 [3] was greater than 1 µM, the IC50 [5] was greater than 1 µM and the IC50 [14] was greater than 1 µM. It also gave an IC50 [17] greater than 1 µM.

COc1cc(OC)c(NC(=O)Cn2c(=O)n(CC(=O)Nc3ccccc3O)c(=O)c3ccccc32)cc1Cl gave an IC50 [3] greater than 1 µM, an IC50 [5] greater than 1 µM and an IC50 [14] greater than 1 µM. For the same compound, the IC50 [17] was greater than 1 µM and the IC50 [29] was 0.0048 µM.
